ChEMBL document CHEMBL1135167, “Synthesis and antifungal activity of the 2,2,5-tetrahydrofuran regioisomers of SCH 51048” (2002)

Key:
Assay type in all cases: functional
[1] = test system: Aspergillus sp.; test: Compound was tested for inherent antifungal geometric minimum inhibitory concentration (GMMIC) against Aspergillus in serial dilution from 64 to 0.0313 ug/mL
Procedure, shortened: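 Broth microdilution in Sabouraud dextrose broth, pH 5.7. Compound dissolved in DMSO or ethanol and serially diluted in medium. Inoculum ~10^4/cc, incubated at 27 °C for 72 h. MIC is the lowest concentration giving complete growth inhibition by visual reading. Geometric mean taken across the Aspergillus isolates.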

[2] = test system: Candida; test: Compound was tested for inherent antifungal geometric minimum inhibitory concentration (GMMIC) against Candida albicans and Candida tropicalis in serial dilution from 64 to 0.0313 ug/mL
Procedure, shortened: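 Eagle's minimum essential medium, pH 7.0. Compound in DMSO or ethanol, serially diluted in medium, inoculum 5×10^2/cc. Incubated at 37 °C under CO2 for 48 h. MIC is the lowest concentration with complete visible growth inhibition in microtiter wells. Geometric mean over C. albicans and C. tropicalis strains.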

[3] = test system: Arthrodermataceae; test: Compound was tested for inherent antifungal geometric minimum inhibitory concentration (GMMIC) against Dermatophytes in serial dilution from 64 to 0.0313 ug/mL
Procedure, shortened: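 Sabouraud dextrose broth, pH 5.7, inoculum ~10^4/cc, 27 °C, read visually at 72 h. MIC is the lowest concentration giving complete growth inhibition. Compound in DMSO or ethanol, serially diluted in broth. Geometric mean over T. mentagrophytes D24 and D30, T. rubrum D54 and D61, T. tonsurans D73 and M. canis D18.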

Compound | GMMIC [1] | GMMIC [2] | GMMIC [3]
CCC(CC)n1ncn(-c2ccc(N3CCN(c4ccc(OC[C@@H]5CO[C@@](Cn6cncn6)(c6ccc(F)cc6F)C5)cc4)CC3)cc2)c1=O | 0.04 µg/mL | <=0.04 ug ml-1 | >=0.06 ug ml-1
CCC(CC)n1ncn(-c2ccc(N3CCN(c4ccc(OC[C@H]5CO[C@](Cn6cncn6)(c6ccc(F)cc6F)C5)cc4)CC3)cc2)c1=O | >=128 ug ml-1 | 0.27 µg/mL | >=128 ug ml-1
CCC(C)n1ncn(-c2ccc(N3CCN(c4ccc(OCC5COC(Cn6cncn6)(c6ccc(Cl)cc6Cl)O5)cc4)CC3)cc2)c1=O (racemic) [ITRACONAZOLE] | 0.3 µg/mL | 0.04 µg/mL | >=0.89 ug ml-1
CCC(CC)n1ncn(-c2ccc(N3CCN(c4ccc(OC[C@@H]5CC[C@@](Cn6cncn6)(c6ccc(F)cc6F)O5)cc4)CC3)cc2)c1=O | >=128 ug ml-1 | <=0.1 ug ml-1 | >=128 ug ml-1
CCC(CC)n1ncn(-c2ccc(N3CCN(c4ccc(OC[C@H]5CC[C@](Cn6cncn6)(c6ccc(F)cc6F)O5)cc4)CC3)cc2)c1=O | 0.25 µg/mL | 0.02 µg/mL | >=0.35 ug ml-1
